Test results: ChEMBL document CHEMBL2202986, “Guaianolide sesquiterpene lactones, a source to discover agents that selectively inhibit acute myelogenous leukemia stem and progenitor cells” (J Med Chem, 2012); call rule not given here
pIC50: −log10 of the molar value.

What was measured:
[1] = Tmax in mouse at 150 mg/kg, po; type: ADME, organism-based; design: dose 150 mg/kg, route oral; details: in vivo
In short: (§1)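 Male Kunming mice (20 2 g), fasted 12 h before dosing with water available, given DMAMCL as an aqueous solution po (n = 5). Blood was drawn from the orbital veins at set times. Plasma DMAMCL and MCL were followed, and parameters came from noncompartmental analysis.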

[2] = Toxicity in po dosed BALB/c mouse administered every day for 7 days; details: in vivo
[3] = AUC (0 to t) in mouse at 100 mg/kg, iv; type: ADME, organism-based; design: dose 100 mg/kg, route intravenous; details: plasma
In short: (§2)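 Male Kunming mice (20 2 g), fasted 12 h before dosing with water available, given DMAMCL as an aqueous solution iv (n = 5). Blood was drawn from the orbital veins at set times. DMAMCL and MCL in plasma were measured, and parameters were derived by a noncompartmental model.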

[4] = AUC (0 to infinity) in mouse at 150 mg/kg, po; type: ADME, organism-based; design: dose 150 mg/kg, route oral, time infinity; details: plasma; in short: as §1
[5] = Mean retention time (0 to t) in mouse at 100 mg/kg, iv; type: ADME, organism-based; design: dose 100 mg/kg, route intravenous; details: in vivo; in short: as §2
Mus musculus [6] = assay: Toxicity in BALB/c mouse assessed as pathological changes in liver at 1000 mg/kg, po administered as single dose by hematoxylin-eosin staining method; type: organism-based; design: dose 1000 mg/kg, route oral; details: in vivo
In short: (§3)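 BALB/c mice, 16 in total (8 male, 8 female). DMAMCL was given by gavage as an aqueous solution, either 1000 mg/kg once or 500 mg/kg every day for seven doses. Controls were untreated and water-vehicle mice. Mice were killed 1 week after dosing. Heart, liver, spleen, lung and kidney were fixed in 10% neutral-buffered formalin, paraffin-embedded, cut into 3 μm sections, H&E-stained and examined microscopically for gross morphology.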

[7] = Drug degradation in HEPES buffer at pH <5 assessed as release of MCL; type: physicochemical
In short: (§4)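 A 20 μL aliquot of prodrug solution was added to 980 μL HEPES buffer (pH 7.4, or below 5.0) and incubated at 37 °C. Samples were withdrawn over time, and prodrug and released parent were quantified by HPLC (mean, SD, n = 4).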

[8] = AUC (0 to t) in mouse at 150 mg/kg, po; type: ADME, organism-based; design: dose 150 mg/kg, route oral; details: plasma; in short: as §1
[9] = Cytotoxicity against human HL60/A cells after 18 hrs by annexin-V labeling-based flow cytometry; type: functional, cell-based
Mus musculus [10] = assay: Toxicity in BALB/c mouse assessed as pathological changes in liver at 500 mg/kg, po administered every day for 7 days by hematoxylin-eosin staining method; details: in vivo, 168 h
Plasma = assay: Drug metabolism in mouse plasma assessed as release of MCL; type: ADME, cell-free
In short: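 A 20 μL aliquot of prodrug solution was added to 980 μL blank mouse plasma and incubated at 37 °C. Prodrug and released parent drug concentrations were measured over time by HPLC (mean, SD, n = 4).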

[11] = Half life in mouse at 150 mg/kg, po; type: ADME, organism-based; design: dose 150 mg/kg, route oral; details: in vivo; in short: as §1
[12] = Antitumor activity against human leukemia stem/progenitor cells xenografted in NOD/SCID mouse assessed as survival rate at 100 mg/kg, po qd administered every other day total of seven doses starting from 8 weeks post grafting measured on day 85; type: functional
In short: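 NOD/SCID mice were sublethally irradiated (280cGay), then 6−10 h later given primary AML M5 patient cells via tail vein in PBS. From 8 weeks postinoculation, aqueous solution was given orally at 100 mg/kg every other day for seven doses. Survival was followed, Kaplan−Meier, n = 6 per treated group and n = 7 untreated controls. Survivors at day 85 had bone marrow analysed for human CD45⁺CD33⁺ cells.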

Mus musculus [13] = assay: Toxicity in BALB/c mouse assessed as pathological changes in lung at 1000 mg/kg, po administered as single dose by hematoxylin-eosin staining method; type: organism-based; design: dose 1000 mg/kg, route oral; details: in vivo; in short: as §3
Mus musculus [14] = assay: Toxicity in BALB/c mouse assessed as pathological changes in spleen at 1000 mg/kg, po administered as single dose by hematoxylin-eosin staining method; type: organism-based; design: dose 1000 mg/kg, route oral; details: in vivo; in short: as §3
[15] = Drug degradation in HEPES buffer at pH 7.4 assessed as release of MCL up to 8 hrs; type: physicochemical; details: pH 7.4, 8 h; in short: as §4
[16] = Toxicity in po dosed BALB/c mouse administered as single dose; type: organism-based; details: in vivo
In short: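 Oral gavage of aqueous solution at a single dose of 1000 mg/kg. Untreated and water-vehicle mice served as controls; 16 mice in total (8 male/8 female). Mice were sacrificed 1 week after dosing. Heart, liver, spleen, lung and kidney were formalin-fixed, paraffin-embedded, sectioned at 3 μm, H&E-stained, and examined for gross morphology.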

[17] = Total clearance in mouse at 150 mg/kg, po; type: ADME, organism-based; design: dose 150 mg/kg, route oral; details: in vivo; in short: as §1

Structure (SMILES): CC1=C2CC[C@@](C)(O)[C@@H]2[C@H]2OC(=O)[C@@H](CN(C)C)[C@@H]2CC1.Cl [DIMETHYLAMINOMICHELIOLIDE HYDROCHLORIDE]
- Tmax [1]: 0.19 h
- MTD at 168 h [2]: 500 mg/kg
- AUC(0-t) [3]: 43900 ng·h/mL
- AUC(0-inf) [4]: 50300 ng·h/mL
- MRT last [5]: 1.51 h
- Activity (Mus musculus [6]): Non-toxic
- Drug degradation [7]: Not Active
- AUC(0-t) [8]: 49600 ng·h/mL
- pIC50 [9]: 4.67
- Activity (Mus musculus [10]): Non-toxic
- Drug metabolism (Plasma): Active
- half-life [11]: 9.82 h
- survival at 100 mg/kg [12]: 33%
- Activity (Mus musculus [13]): Non-toxic
- Activity (Mus musculus [14]): Non-toxic
- Drug degradation [15]: Active
- MTD [16]: 1000 mg/kg
- CL/F [17]: 51.3 mL/min/kg
